Measurements reported in ChEMBL document CHEMBL3244142, “Antifungal properties of 2-bromo-3-fluorosuccinic acid esters and related compounds” (1977).
≈ marks a conversion by molar mass, not a printed value. Structures can show the parent of a compound that is named as a salt. Calls of active or inactive are those of the source. The calls are words filed in the database; no cut-off is given here.

Assays:
Aspergillus niger [1] = assay: Antifungal activity against Aspergillus niger ATCC 1004 at <100 ug/ml at pH 5.6 after 5 days in presence of 10% beef serum; type: functional, organism-based
In short: (§1)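 Agar-dilution MIC in Sabouraud dextrose agar at pH 5.6 or 7.0, with or without 10% beef serum. Plates were incubated at 28 °C for 5 days. MIC is the lowest concentration (µg/mL) giving 100% inhibition. Steps were 1 µg/mL up to 10, 2 µg/mL from 10–20, and 10 µg/mL from 20–100; 100 µg/mL was the top level, and no inhibition there is scored as >100.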

Aspergillus niger [2] = assay: Antifungal activity against Aspergillus niger ATCC 1004 at <100 ug/ml at pH 7 after 5 days in absence of 10% beef serum; type: functional, organism-based; in short: as §1
Aspergillus niger [3] = assay: Antifungal activity against Aspergillus niger ATCC 1004 at <100 ug/ml at pH 7 after 5 days in presence of 10% beef serum; type: functional, organism-based; in short: as §1
[4] = system: Trichophyton mentagrophytes; assay: Antifungal activity against Trichophyton mentagrophytes ATCC 9129 at pH 5.6 after 5 days in absence of 10% beef serum; type: functional; settings: Trichophyton mentagrophytes, ATCC 9129, 120 h; read-out: MIC; in short: as §1
[5] = system: Trichophyton mentagrophytes; assay: Antifungal activity against Trichophyton mentagrophytes ATCC 9129 at pH 5.6 after 5 days in presence of 10% beef serum; type: functional; settings: Trichophyton mentagrophytes, ATCC 9129, 120 h; read-out: MIC; in short: as §1
[6] = system: Trichophyton mentagrophytes; assay: Antifungal activity against Trichophyton mentagrophytes ATCC 9129 at pH 7 after 5 days in absence of 10% beef serum; type: functional; settings: Trichophyton mentagrophytes, ATCC 9129, 120 h; read-out: MIC; in short: as §1
[7] = system: Trichophyton mentagrophytes; assay: Antifungal activity against Trichophyton mentagrophytes ATCC 9129 at <100 ug/ml at pH 7 after 5 days in presence of 10% beef serum; type: functional, organism-based; in short: as §1
Aspergillus niger [8] = assay: Antifungal activity against Aspergillus niger ATCC 1004 at <100 ug/ml at pH 5.6 after 5 days in absence of 10% beef serum; type: functional, organism-based; in short: as §1
Mucor mucedo [9] = assay: Antifungal activity against Mucor mucedo ATCC 7941 at pH 7 after 20 h in absence of 10% beef serum; settings: ATCC 7941, 20 h
Mucor mucedo [10] = assay: Antifungal activity against Mucor mucedo ATCC 7941 at pH 5.6 after 20 h in absence of 10% beef serum; settings: ATCC 7941, 20 h
Candida albicans [11] = assay: Antifungal activity against Candida albicans ATCC 10231 at pH 7 after 20 h in absence of 10% beef serum; settings: ATCC 10231, 20 h
Candida albicans [12] = assay: Antifungal activity against Candida albicans ATCC 10231 at pH 5.6 after 20 h in absence of 10% beef serum; settings: ATCC 10231, 20 h
Mucor mucedo [13] = assay: Antifungal activity against Mucor mucedo ATCC 7941 at <100 ug/ml at pH 7 after 20 h in presence of 10% beef serum
Mucor mucedo [14] = assay: Antifungal activity against Mucor mucedo ATCC 7941 at <100 ug/ml at pH 5.6 after 20 h in presence of 10% beef serum
Candida albicans [15] = assay: Antifungal activity against Candida albicans ATCC 10231 at <100 ug/ml at pH 7 after 20 h in presence of 10% beef serum
Candida albicans [16] = assay: Antifungal activity against Candida albicans ATCC 10231 at <100 ug/ml at pH 5.6 after 20 h in presence of 10% beef serum
[17] = system: Trichophyton mentagrophytes; assay: Antifungal activity against Trichophyton mentagrophytes ATCC 9129 at pH 7 after 5 days in presence of 10% beef serum; type: functional; settings: Trichophyton mentagrophytes, ATCC 9129, 120 h; read-out: MIC; in short: as §1
Mucor mucedo [18] = assay: Antifungal activity against Mucor mucedo ATCC 7941 at pH 7 after 20 h in presence of 10% beef serum; settings: ATCC 7941, 20 h
Mucor mucedo [19] = assay: Antifungal activity against Mucor mucedo ATCC 7941 at pH 5.6 after 20 h in presence of 10% beef serum; settings: ATCC 7941, 20 h
Candida albicans [20] = assay: Antifungal activity against Candida albicans ATCC 10231 at pH 7 after 20 h in presence of 10% beef serum; settings: ATCC 10231, 20 h
Candida albicans [21] = assay: Antifungal activity against Candida albicans ATCC 10231 at pH 5.6 after 20 h in presence of 10% beef serum; settings: ATCC 10231, 20 h
Aspergillus niger [22] = assay: Antifungal activity against Aspergillus niger ATCC 1004 at pH 5.6 after 5 days in presence of 10% beef serum; type: functional; settings: Aspergillus niger, ATCC 1004, 120 h; read-out: MIC; in short: as §1
Aspergillus niger [23] = assay: Antifungal activity against Aspergillus niger ATCC 1004 at pH 7 after 5 days in absence of 10% beef serum; type: functional; settings: Aspergillus niger, ATCC 1004, 120 h; read-out: MIC; in short: as §1
Aspergillus niger [24] = assay: Antifungal activity against Aspergillus niger ATCC 1004 at pH 5.6 after 5 days in absence of 10% beef serum; type: functional; settings: Aspergillus niger, ATCC 1004, 120 h; read-out: MIC; in short: as §1
[25] = system: Trichophyton mentagrophytes; assay: Antifungal activity against Trichophyton mentagrophytes ATCC 9129 at <100 ug/ml at pH 5.6 after 5 days in presence of 10% beef serum; type: functional, organism-based; in short: as §1
Mucor mucedo [26] = assay: Antifungal activity against Mucor mucedo ATCC 7941 at <100 ug/ml at pH 7 after 20 h in absence of 10% beef serum
Mucor mucedo [27] = assay: Antifungal activity against Mucor mucedo ATCC 7941 at <100 ug/ml at pH 5.6 after 20 h in absence of 10% beef serum
Candida albicans [28] = assay: Antifungal activity against Candida albicans ATCC 10231 at <100 ug/ml at pH 7 after 20 h in absence of 10% beef serum
Candida albicans [29] = assay: Antifungal activity against Candida albicans ATCC 10231 at <100 ug/ml at pH 5.6 after 20 h in absence of 10% beef serum

Structure (SMILES): CCCOC(=O)/C=C/C(=O)OCCC
- inhibition (Aspergillus niger [1]): inactive
- inhibition (Aspergillus niger [2]): inactive
- inhibition (Aspergillus niger [3]): inactive
- MIC [4]: 6 µg/mL (≈ 30 µM)
- MIC [5]: 50 µg/mL
- MIC [6]: 30 µg/mL (≈ 150 µM)
- inhibition [7]: inactive
- inhibition (Aspergillus niger [8]): inactive
- MIC (Mucor mucedo [9]): 70 µg/mL (≈ 350 µM)
- MIC (Mucor mucedo [10]): 60 µg/mL (≈ 300 µM)
- MIC (Candida albicans [11]): 70 µg/mL (≈ 350 µM)
- MIC (Candida albicans [12]): 70 µg/mL (≈ 350 µM)
- inhibition (Mucor mucedo [13]): inactive
- inhibition (Mucor mucedo [14]): inactive
- inhibition (Candida albicans [15]): inactive
- inhibition (Candida albicans [16]): inactive

Structure (SMILES): COC(=O)/C=C/C(=O)OC [DIMETHYL FUMARATE]
- inhibition (Aspergillus niger [1]): inactive
- inhibition (Aspergillus niger [2]): inactive
- inhibition (Aspergillus niger [3]): inactive
- MIC [4]: 8 µg/mL
- MIC [5]: 16 µg/mL
- MIC [6]: 20 µg/mL
- MIC [17]: 30 µg/mL
- inhibition (Aspergillus niger [8]): inactive
- MIC (Mucor mucedo [9]): 40 µg/mL
- MIC (Mucor mucedo [18]): 50 µg/mL
- MIC (Mucor mucedo [10]): 18 µg/mL
- MIC (Mucor mucedo [19]): 30 µg/mL
- MIC (Candida albicans [11]): 90 µg/mL
- MIC (Candida albicans [20]): 90 µg/mL
- MIC (Candida albicans [12]): 60 µg/mL
- MIC (Candida albicans [21]): 60 µg/mL

Structure (SMILES): COC(=O)/C=C(\F)C(=O)OC
- MIC (Aspergillus niger [22]): 50 µg/mL
- MIC (Aspergillus niger [23]): 60 µg/mL (≈ 370 µM)
- inhibition (Aspergillus niger [3]): inactive
- MIC [4]: < 1 µg/mL
- MIC [5]: 4 µg/mL
- MIC [6]: 8 µg/mL (≈ 49.3 µM)
- MIC [17]: 40 µg/mL
- MIC (Aspergillus niger [24]): 20 µg/mL (≈ 123 µM)
- MIC (Mucor mucedo [9]): 4 µg/mL (≈ 24.7 µM)
- MIC (Mucor mucedo [18]): 6 µg/mL
- MIC (Mucor mucedo [10]): < 1 µg/mL
- MIC (Mucor mucedo [19]): 2 µg/mL
- MIC (Candida albicans [11]): 20 µg/mL (≈ 123 µM)
- MIC (Candida albicans [20]): 40 µg/mL
- MIC (Candida albicans [12]): 4 µg/mL (≈ 24.7 µM)
- MIC (Candida albicans [21]): 6 µg/mL

Structure (SMILES): CCCCCOC(=O)[C@@H](F)[C@@H](Br)C(=O)OCCCCC (relative stereo)
- inhibition (Aspergillus niger [1]): inactive
- inhibition (Aspergillus niger [2]): inactive
- inhibition (Aspergillus niger [3]): inactive
- MIC [4]: 3 µg/mL (≈ 8.44 µM)
- inhibition [25]: inactive
- MIC [6]: 14 µg/mL (≈ 39.4 µM)
- inhibition [7]: inactive
- inhibition (Aspergillus niger [8]): inactive
- inhibition (Mucor mucedo [26]): inactive
- inhibition (Mucor mucedo [13]): inactive
- inhibition (Mucor mucedo [27]): inactive
- inhibition (Mucor mucedo [14]): inactive
- inhibition (Candida albicans [28]): inactive
- inhibition (Candida albicans [15]): inactive
- inhibition (Candida albicans [29]): inactive
- inhibition (Candida albicans [16]): inactive

Structure (SMILES): COC(=O)/C=C(/F)C(=O)OC
- inhibition (Aspergillus niger [1]): inactive
- inhibition (Aspergillus niger [2]): inactive
- inhibition (Aspergillus niger [3]): inactive
- MIC [4]: 6 µg/mL (≈ 37 µM)
- MIC [5]: 8 µg/mL
- MIC [6]: 50 µg/mL (≈ 308 µM)
- inhibition [7]: inactive
- inhibition (Aspergillus niger [8]): inactive
- MIC (Mucor mucedo [9]): 40 µg/mL (≈ 247 µM)
- MIC (Mucor mucedo [10]): 14 µg/mL (≈ 86.4 µM)
- MIC (Mucor mucedo [19]): 20 µg/mL
- inhibition (Mucor mucedo [13]): inactive
- inhibition (Candida albicans [28]): inactive
- inhibition (Candida albicans [15]): inactive
- inhibition (Candida albicans [29]): inactive
- inhibition (Candida albicans [16]): inactive

Structure (SMILES): CCCCCOC(=O)/C=C/C(=O)OCCCCC
- inhibition (Aspergillus niger [1]): inactive
- inhibition (Aspergillus niger [2]): inactive
- inhibition (Aspergillus niger [3]): inactive
- MIC [4]: 16 µg/mL (≈ 62.4 µM)
- inhibition [25]: inactive
- MIC [6]: 50 µg/mL (≈ 195 µM)
- inhibition [7]: inactive
- inhibition (Aspergillus niger [8]): inactive
- inhibition (Mucor mucedo [26]): inactive
- inhibition (Mucor mucedo [13]): inactive
- inhibition (Mucor mucedo [27]): inactive
- inhibition (Mucor mucedo [14]): inactive
- inhibition (Candida albicans [28]): inactive
- inhibition (Candida albicans [15]): inactive
- inhibition (Candida albicans [29]): inactive
- inhibition (Candida albicans [16]): inactive

Structure (SMILES): CCOC(=O)/C=C/C(=O)OCC
- inhibition (Aspergillus niger [1]): inactive
- inhibition (Aspergillus niger [2]): inactive
- inhibition (Aspergillus niger [3]): inactive
- MIC [4]: 7 µg/mL (≈ 40.7 µM)
- MIC [5]: 20 µg/mL
- MIC [6]: 18 µg/mL (≈ 105 µM)
- MIC [17]: 50 µg/mL
- inhibition (Aspergillus niger [8]): inactive
- MIC (Mucor mucedo [9]): 50 µg/mL (≈ 290 µM)
- MIC (Mucor mucedo [18]): 50 µg/mL
- MIC (Mucor mucedo [10]): 40 µg/mL (≈ 232 µM)
- MIC (Mucor mucedo [19]): 50 µg/mL
- MIC (Candida albicans [11]): 90 µg/mL (≈ 523 µM)
- MIC (Candida albicans [12]): 60 µg/mL (≈ 348 µM)
- MIC (Candida albicans [21]): 70 µg/mL
- inhibition (Candida albicans [15]): inactive

Structure (SMILES): CCCOC(=O)[C@H](F)[C@@H](Br)C(=O)OCCC (relative stereo)
- MIC (Aspergillus niger [22]): 40 µg/mL
- MIC (Aspergillus niger [23]): 40 µg/mL (≈ 134 µM)
- inhibition (Aspergillus niger [3]): inactive
- MIC [4]: < 1 µg/mL
- MIC [5]: 12 µg/mL
- MIC [6]: 2 µg/mL (≈ 6.69 µM)
- MIC [17]: 16 µg/mL
- MIC (Aspergillus niger [24]): 30 µg/mL (≈ 100 µM)
- MIC (Mucor mucedo [9]): 5 µg/mL (≈ 16.7 µM)
- MIC (Mucor mucedo [18]): 20 µg/mL
- MIC (Mucor mucedo [19]): 18 µg/mL
- MIC (Candida albicans [11]): 4 µg/mL (≈ 13.4 µM)
- MIC (Candida albicans [20]): 16 µg/mL
- MIC (Candida albicans [12]): 3 µg/mL (≈ 10 µM)
- MIC (Candida albicans [21]): 16 µg/mL

Structure (SMILES): COC(=O)/C=C(/Br)C(=O)OC
- inhibition (Aspergillus niger [1]): inactive
- inhibition (Aspergillus niger [2]): inactive
- inhibition (Aspergillus niger [3]): inactive
- MIC [4]: 4 µg/mL (≈ 17.9 µM)
- MIC [5]: 5 µg/mL
- MIC [6]: 7 µg/mL (≈ 31.4 µM)
- MIC [17]: 14 µg/mL
- inhibition (Aspergillus niger [8]): inactive
- MIC (Mucor mucedo [9]): 40 µg/mL (≈ 179 µM)
- MIC (Mucor mucedo [18]): 40 µg/mL
- MIC (Mucor mucedo [10]): 10 µg/mL (≈ 44.8 µM)
- MIC (Mucor mucedo [19]): 40 µg/mL
- MIC (Candida albicans [11]): 90 µg/mL (≈ 404 µM)
- MIC (Candida albicans [20]): 90 µg/mL
- MIC (Candida albicans [12]): 90 µg/mL (≈ 404 µM)
- MIC (Candida albicans [21]): 80 µg/mL
